CXCR6 inh = CXCR6 (human) receptor inhibition. CHO-K1 PathHunter CXCR6 beta-arrestin, luminescence. inhibition, % at 20 µM. 360,000 tested, 0.36% active; in the data active = inhibition above about 34%, passing the limit was not always enough;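 note: antagonist mode with CXCL16 agonist at 10 nM final; 0% = 10 nM CXCL16 with DMSO and 100% = unstimulated wells without agonist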
CCR6 antagonist = antagonists of human CCR6 receptor | P51684 | CHO-K1 CCR6 PathHunter beta-arrestin, luminescence, CCL20-stimulated | inhibition, % at 20 µM | 340,000 tested, 0.49% active | AID 493098;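 active = compounds whose inhibition of the agonist-driven luminescence signal at 20 µM reaches about 50%, limit read from the data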;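 note: cells stimulated with CCL20 at 14 nM final; plate controls were DMSO with CCL20 for no effect and DMSO without agonist for full effect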
APJ antagonist = APJ receptor antagonism; P35414; CHO-K1 APJ beta-arrestin complementation, luminescence; inhibition, % at 20 µM; 330,000 tested, 0.32% active;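 active = inhibition above about 40% at 20 µM, limit read from the data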;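 note: cells challenged with 10 nM apelin-13 agonist together with compound; plate controls were apelin-13 plus DMSO wells for no effect and DMSO wells lacking apelin-13 for full effect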
Beta2AR agonist = human beta-2 adrenergic receptor agonism by FAP. Am2.2-beta2AR cells, FAP receptor internalization, flow cytometry. 340,000 tested, 0.43% active. response, % (test concentration not listed). AID 504454;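 active = response above a set limit, near 3 SD of response in nonfluorescent compounds, cut at about 42% in these data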
Target sequence (P07550 whole entry, looked up): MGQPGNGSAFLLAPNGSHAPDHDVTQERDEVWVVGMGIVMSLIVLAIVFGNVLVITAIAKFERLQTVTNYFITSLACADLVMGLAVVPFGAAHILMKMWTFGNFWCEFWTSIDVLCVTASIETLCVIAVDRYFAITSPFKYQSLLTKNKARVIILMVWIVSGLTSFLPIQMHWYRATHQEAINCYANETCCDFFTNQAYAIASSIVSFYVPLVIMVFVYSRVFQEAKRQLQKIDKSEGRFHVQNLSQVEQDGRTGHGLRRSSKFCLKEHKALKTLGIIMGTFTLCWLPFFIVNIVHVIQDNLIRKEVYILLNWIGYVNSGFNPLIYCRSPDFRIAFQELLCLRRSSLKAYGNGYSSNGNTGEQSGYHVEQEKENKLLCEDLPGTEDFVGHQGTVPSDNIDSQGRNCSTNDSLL
APJ ag = agonists of human APJ apelin receptor; 330,000 tested, 0.11% active; activation, % at 20 µM; AID 2520; CHO-K1 APJ PathHunter beta-arrestin, luminescence; 0% DMSO wells, 100% apelin;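 active = activation more than six SD over the plate average, tested at 20 µM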;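 note: 0% = DMSO alone and 100% = apelin-13 at 10 nM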
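assay system = CHO-K1 APJ beta-arrestin complementation cell line | input = cell density 1000 per well | dosing = compound 20 µM once, DMSO 1% | timing = compound 90 min 25 °C, reagent 1 h | measured by = luminescence from split beta-galactosidase complementation, Galacton Star/Emerald II substrate | read-out basis = APJ agonist activity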
EBI2 antag = antagonists of human EBI2 receptor | P32249 | AID 651636 | EBI2 beta-arrestin recruitment, luminescence, 7a,25-OHC stimulated | 360,000 tested, 0.81% active | inhibition, % at 5 µM; in the data active = inhibition above about 38%;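 note: enzyme fragment complementation signal reports receptor beta-arrestin coupling in cells; 0% = agonist plus DMSO wells and 100% = wells without agonist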
EBI2 antag conf = confirmation of human EBI2 receptor antagonists. shares compounds with EBI2 antag. EBI2 beta-arrestin luminescence, 7a,25-OHC antagonism. inhibition, % at 5 µM. 2,400 tested, 29% active. AID 651997;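 active = inhibition of at least 50%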
EBI2 ag = counter-screen for EBI2 antagonists: EBI2 agonist activity | shares compounds with EBI2 antag | EBI2-expressing cells, agonist mode, luminescence, 60 min; 0% vehicle, 100% 7α,25-dihydroxycholesterol control | activation, % at 5 µM | 2,400 tested, under 10 active | AID 652000;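 active = activation of at least 50%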
bGal counter = counter-screen for EBI2 antagonists: E. coli beta-galactosidase inhibition. shares compounds with EBI2 antag. purified beta-galactosidase, luminescent Galacton Star, 15 min. inhibition, % at 5 µM. 2,400 tested, 1% active. AID 652176;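 active = replicate-average signal at least 3 plate SD below neutral wells, shown as high inhibition, flagging enzyme-inhibiting false positives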;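 note: 0% = DMSO wells with enzyme and 100% = wells lacking enzyme; higher means stronger loss of beta-gal luminescence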
* hit, by the source's call; / = no result shown. In the library only some 1.8% were active in any assay of this set; here they are far more common.

SMILES | CXCR6 inh | CCR6 antagonist | APJ antagonist | Beta2AR agonist | APJ ag | EBI2 antag | EBI2 antag conf | EBI2 ag | bGal counter
CCOc1ccccc1OCCC(=O)N1CCN(S(=O)(=O)c2ccccc2[N+](=O)[O-])CC1 | 0 | -6 | 6 | -2 | -4 | 41 | / | / | /
COc1ccccc1N(C(=O)CCl)c1cn(C(C)=O)c2ccccc12 | 2 | 8 | 19 | 29 | -3 | -8 | / | / | /
O=C(c1ccc(Br)cc1)N1CCC(C(=O)N2CCN(c3ccccc3)CC2)CC1 | -8 | 25 | 10 | 10 | -2 | 79* | 39 | 0 | -11
CC/C(=C\c1ccc(N(C)C)cc1)c1ccncc1 | -1 | 6 | / | 0 | / | 18 | / | / | /
CCC(C(=O)NC1CCCC1)N(C(=O)c1snc(C(N)=O)c1N)c1ccc(C)cc1C (configuration not stated) | 6 | -5 | -18 | -9 | 3 | -2 | / | / | /
Cc1ccc(OCC(=O)N2CCN(c3nnc(-c4ccc(C)cc4)c4ccccc34)CC2)cc1 | 2 | 26 | 23 | -9 | 0 | 87* | 84* | 1 | 7
O=C(Nc1ccccc1F)Nc1ccccc1N1CCCCC1 | 8 | 16 | 6 | 0 | 2 | 53* | 6 | -1 | -14
COc1cc(Cl)c(C)cc1NC(=O)CCN1C(=O)NC(C)(C)C1=O | -1 | -12 | -21 | -1 | 5 | -6 | / | / | /
OC(COc1ccccc1)CN1CCN(C(c2ccccc2)c2ccccc2)CC1 (configuration not stated) | 5 | 4 | -1 | 6 | 0 | 59* | 22 | 0 | -8
O=C(/C=C/c1ccc(OCCCF)cc1)NCc1ccc(Cl)c(Cl)c1 | -1 | 10 | -7 | 10 | 3 | 44* | 40 | 0 | 5
COc1cccc(-c2cc(C(=O)N3CCN(S(=O)(=O)c4ccc(Br)cc4)CC3)[nH]n2)c1 | -4 | 14 | -11 | 12 | 5 | 57* | 38 | 1 | 11
CCOc1ccc(NC(=O)Nc2ccc3nsnc3c2)cc1 | 3 | 18 | 5 | 5 | -4 | 9 | / | / | /
CC(C)C[C@H]1CN([C@@H](Cc2ccc(O)cc2)CN2CCC[C@H]2CN2C(=O)C(=O)NC[C@@H]2Cc2ccccc2)C(=O)C(=O)N1CC1CCCCCC1 | -7 | / | / | / | / | -14 | / | / | /
O=C(c1cc2cc(F)ccc2[nH]1)N1CCC(Cc2ccccc2)CC1 | -4 | 11 | 9 | -2 | -1 | 88* | 63* | 1 | 6
O=C(COc1ccc(Br)cc1)c1ccc2c(c1)CCCC2 | -3 | 31 | -8 | 0 | 4 | 75* | 35 | 2 | 2
C=CCNc1nc2cc(-c3cccc(Cl)c3)sc2c(=O)n1C | 4 | / | / | / | / | 2 | / | / | /
CN(Cc1nc(-c2cnccn2)no1)Cc1n[nH]c2c1CCCC2 | 0 | 10 | / | -1 | / | -4 | / | / | /
Cn1cccc1Cc1nnc(SCC(=O)Nc2cccc(F)c2)n1CCc1ccccc1 | 7 | 1 | 16 | -3 | -1 | 45* | 39 | -2 | -8
Cc1cccc(N2CCN(C(=O)NCc3ccc(F)cc3)CC2)c1C | 0 | 9 | -25 | -4 | -3 | 58* | 43 | 1 | 4
O=C(c1ccc2ccccc2c1)N1CCN(Cc2ccccc2)CC1 | -4 | 7 | -19 | -1 | -2 | 90* | 77* | 1 | 6
O=c1[nH]cnc2c1nnn2C1OC(CO)C(O)C1O (configuration not stated) | 7 | / | / | / | / | -1 | / | / | /
COc1ccccc1/C=C/C(=O)Oc1cccc2cccnc12 | 3 | 13 | 1 | 5 | -3 | 0 | / | / | /
CC1CCCCN1C(=S)Nc1ccc(OC(F)F)cc1 (configuration not stated) | 14 | -3 | -9 | 6 | -1 | 50* | 1 | -1 | -14
CC(C)N(C)c1ncnc2c1ncn2[C@H]1CN(Cc2ccc(-c3ccccc3)cc2)C[C@@H](CO)O1 | -9 | / | / | / | / | 57* | 46 | 0 | -13
COc1ccc(CN(Cc2ccc(OC)cc2)S(=O)(=O)c2ccc(-n3cnnn3)c(C)c2)cc1 | 6 | 13 | 1 | 3 | 0 | 45* | 6 | -2 | -13
SMILES | CXCR6 inh | CCR6 antagonist | APJ antagonist | Beta2AR agonist | APJ ag | EBI2 antag | EBI2 antag conf | EBI2 ag | bGal counter
CCOc1cccc(NC(=O)c2ccc(S(=O)(=O)N(C)C)cc2)c1 | -5 | 12 | 2 | 4 | -1 | 46* | 33 | -1 | -11
O=C(COc1ccccc1)N1CCN(c2nnc(-c3ccccc3)c3ccccc23)CC1 | -2 | -4 | -15 | -11 | -3 | 71* | 47 | 0 | -12
COc1ccc(-n2c(Cc3cccn3C)nnc2SCC(=O)Nc2ccccc2OC)cc1 | -8 | 6 | 8 | 2 | 0 | 45* | 31 | 1 | 10
COc1ccc(OCC(=O)Nc2cccc(-c3nc4ccccc4o3)c2)cc1 | -6 | -2 | 9 | -12 | -3 | 2 | / | / | /
COc1cccc(/C=C/C(=O)N2CCN(S(=O)(=O)c3ccccc3)CC2)c1 | 2 | / | / | / | / | 90* | 63* | 0 | -16
COc1ccc(NC(=O)c2cccc(N3C(=O)c4ccc(C(=O)Nc5ccc(OC)c(O)c5)cc4C3=O)c2)cc1O | -2 | 7 | -11 | 12 | 1 | -3 | / | / | /
COc1cc(/C=C2/C(=O)NN(c3ccccc3)C2=O)cc(Br)c1O | 32 | 40 | 34 | 15 | -6 | 1 | / | / | /
CC(C)C[C@H]1COc2cc(N3CCC[C@@H]3CO)ccc2S(=O)(=O)N1 | -8 | / | / | / | / | -3 | / | / | /
COc1ccc(C(C)=O)c(Oc2ccc(S(=O)(=O)N3CCOCC3)cn2)c1 | -7 | 9 | 5 | 7 | -4 | -16 | / | / | /
COc1ccc(-c2nc(CS(=O)CC(=O)NCCCN3CCOCC3)c(C)o2)cc1OC (configuration not stated) | -2 | 13 | -2 | 4 | -3 | -5 | / | / | /
CCN1CCN(C(=O)CCCCCn2c(=O)[nH]c3cc(C(=O)OC)ccc3c2=O)CC1 | 1 | -4 | 7 | 1 | -5 | 2 | / | / | /
COc1ccc(NC(=O)C2CCC(CNS(=O)(=O)c3cccs3)CC2)cc1 (configuration not stated) | -12 | 14 | 4 | -3 | -2 | 47* | 16 | 1 | 5
